We go through three compounds from ChEMBL document CHEMBL1125641, “Syntheses and in vitro evaluation of water-soluble "cationic metalloporphyrin-ellipticine" molecules having a high affinity for DNA” (J Med Chem, 1991).

Assay [1] relates to L1210. The assay can be described thus: Concentration required to reduce 50% growth of L1210 cells in 48h; b=No inhibition at 7.5 uM. In kind it is functional, cell-based, Mus musculus. The method in brief:
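Murine leukaemia L1210 cells grown in vitro, with the metalloporphyrin derivatives dissolved in water. Growth was measured after 48 h against untreated controls. IC50 is the concentration that cuts the rate of cell multiplication by 50%. Values are the mean of two or three determinations, or of four independent experiments where a deviation is given.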

Assay [2] has as its system Nucleic Acid. The assay can be described thus: DNA affinity constant to poly[d(G-C)]. The format is nucleic-acid assay. To be noted: Bos taurus. The procedure, abridged: (§1)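 Ethidium bromide displacement at 25 °C in 0.01 M cacodylate pH 7.0 with 10 mM NaCl, using 1.26 μM EB and 1 μM polynucleotide (poly[d(A-T)] or poly[d(G-C)]). Bound-EB fluorescence was read across varying drug concentrations. The concentration displacing 50% of EB came from nonlinear-regression fitting, and Kapp was derived from it by the Baguley method.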

Assay [3] concerns Nucleic Acid. Kind of assay: DNA affinity constant to poly[d(A-T)]. The format is nucleic-acid assay. The following applies: Bos taurus. The method in brief: as §1
For assay [4], the system named is L1210. Kind of assay: Concentration required to reduce 50% growth of L1210 cells in 48 hr. The format is functional, cell-based, Mus musculus. The procedure, abridged:
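Murine leukemia L1210 cells grown in vitro with the derivatives, which were dissolved in water. Growth was scored after 48 h against untreated controls. IC50 is the concentration that cuts cell multiplication by 50%. Values are the mean of two or three determinations, or four independent experiments where a standard deviation is given.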

Where [5] appears, read: tested as the Zn salt or complex.

As usually defined, the IC50 is the point on the concentration scale where inhibition reaches its midpoint. `CC(=O)[O-].CC(=O)[O-].CC(=O)[O-].CC(=O)[O-].COc1ccc2[nH]c3c(C)c4cc[n+](CCCCC(=O)Nc5ccc(-c6c7nc(c(-c8cc[n+](C)cc8)c8ccc([nH]8)c(-c8cc[n+](C)cc8)c8nc(c(-c9cc[n+](C)cc9)c9ccc6[nH]9)C=C8)C=C7)cc5)cc4c(C)c3c2c1.[Zn]`: in the assay with L1210 [1], the IC50 entry was “No growth inhibition”. The figures for the K app with Nucleic Acid [2] (setting [5]) and with Nucleic Acid [3] (setting [5]) were 1.9e+08 M⁻¹ and 2e+09 M⁻¹, respectively.

With BLEOMYCIN, the IC50 with L1210 [4] (l1210) came out at 1700 nM.

In the case of `COc1ccc2[nH]c3c(C)c4cc[n+](CCCCC(=O)O)cc4c(C)c3c2c1`, in the assay with L1210 [4] (Mus musculus, L1210, 48 h), the IC50 was more than 23000 nM. Besides, the K app in the assay on Nucleic Acid [2] stood at 4.9e+06 M⁻¹; in the assay with Nucleic Acid [3], 2.5e+06 M⁻¹.
